By TGI is commonly meant the concentration at which net growth stops. By GI50 is commonly meant the concentration at which growth is held to half of that of the control.

The structures appear in SMILES notation.

This is an account of results in ChEMBL document CHEMBL4334460, “Madecassic Acid Derivatives as Potential Anticancer Agents: Synthesis and Cytotoxic Evaluation” (2019).

In assay [1] the test system is COLO 205. The assay can be described thus: Induction of cell cycle arrest in human COLO205 cells assessed as cell population at S phase at 20 uM after 48 hrs by PI/RNase staining based flow cytometry (reference value: 16.3%). The class given is functional. In outline: (§1)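 COLO 205 cells grown at 37 °C, 5% CO2 in RPMI with 10% FBS and penicillin/streptomycin. Treated 48 h with 10 or 20 μM compound or DMSO vehicle. Cells trypsinized, fixed in ethanol 15 min on ice, stained with PI/RNase solution 40 min at 37 °C, then analysed by imaging cytometry. % cells per phase given as mean ± SD of three independent experiments.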

Assay [2] concerns COLO 205. The assay can be described thus: Induction of cell cycle arrest in human COLO205 cells assessed as cell population at G2/M phase at 10 uM after 48 hrs by PI/RNase staining based flow cytometry (reference value: 18.6%). In kind it is functional. In outline: as §1
For orientation: Flow cytometry measures light scatter and fluorescence of single cells or particles in a stream.

Assay [3] has as its system COLO 205. Description: Induction of cell cycle arrest in human COLO205 cells assessed as cell population at G2/M phase at 20 uM after 48 hrs by PI/RNase staining based flow cytometry (reference value: 18.6%). In kind it is functional. The gist of the method: as §1
Assay [4] in a line: Selectivity ratio of GI50 for human Hs 578T cells to GI50 for human T47D cells. In kind it is functional.
The subject of assay [5] is COLO 205. The assay can be described thus: Antiproliferative activity against human COLO205 cells assessed as growth inhibition after 48 hrs by sulforhodamine B assay. The class given is functional. The conditions noted are these: COLO 205, 48 h.
The subject of assay [6] is CCRF-CEM. Description: Antiproliferative activity against human CCRF-CEM cells assessed as cell growth at 10 uM after 48 hrs by sulforhodamine B assay relative to control. In kind it is functional. Particulars: pooled result: one value given for 60 cell lines, strains, targets or settings, read-out: Activity. In outline: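 NCI-60 one-dose screen: cells exposed to test compound at a single 10 μM concentration, viability after 48 h read by sulforhodamine B staining; value is growth percent versus negative control, with a time-zero cell control used to determine total cell growth.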

A short description of assay [7]: Selectivity ratio of GI50 for human RXF 393 cells to GI50 for human CAKi1 cells. In kind it is functional.
A short description of assay [8]: Selectivity ratio of GI50 for human Hs 578T cells to GI50 for human MDA-MB-468 cells. In kind it is functional.
In assay [9] the test system is SK-MEL-5. Description: Antiproliferative activity against human SK-MEL-5 cells assessed as growth inhibition after 48 hrs by sulforhodamine B assay. In kind it is functional. The conditions noted are these: SK-MEL-5, 48 h. Background: The SRB assay estimates cell density from bound dye.
Assay [10] relates to COLO 205. The assay can be described thus: Induction of mitochondrial dysfunction in human COLO205 cells assessed as reduction in mitochondrial membrane potential by measuring shift in red to green fluorescence after 48 hrs by JC-1 staining based inverted microscopic analysis. In kind it is functional, cell-based. In outline:
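COLO 205 cells (5 × 10^5) grown on coverslips overnight, then treated 48 h with 10 or 20 μM compound or DMSO. Fresh medium with 4 μg/mL JC-1 added for 30 min at 37 °C. Cells washed twice and imaged immediately by inverted fluorescence microscopy (40× objective) at room temperature, scoring red aggregate vs green monomer fluorescence.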

Assay [11] relates to UACC-257. The assay can be described thus: Antiproliferative activity against human UACC257 cells assessed as growth inhibition after 48 hrs by sulforhodamine B assay. The class given is functional. Particulars: UACC-257, 48 h. In outline:
(§2)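 NCI-60 five-dose follow-up, run only when the one-dose screen indicated activity. Doses 100 μM down to 0.01 μM in log steps (0.01, 0.1, 1, 10, 100 μM). 48 h incubation with sulforhodamine B read-out. A time-zero cell control allowed calculation of GI50 from % growth vs concentration dose–response curves.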

Assay [12] in a line: Selectivity ratio of GI50 for human Hs 578T cells to GI50 for human MCF7 cells. The class given is functional.
Assay [13] deals with HCT-15. The assay can be described thus: Antiproliferative activity against human HCT15 cells assessed as growth inhibition after 48 hrs by sulforhodamine B assay. In kind it is functional. The conditions noted are these: HCT-15, 48 h.
For assay [14], the system named is UO-31. The assay can be described thus: Antiproliferative activity against human UO31 cells assessed as growth inhibition after 48 hrs by sulforhodamine B assay. The conditions noted are these: UO-31, 48 h. In kind it is functional. The gist of the method:
as §2

For assay [15], the system named is COLO 205. Description: Induction of cell cycle arrest in human COLO205 cells assessed as cell population at G0/G1 phase at 10 uM after 48 hrs by PI/RNase staining based flow cytometry (reference value: 63.8%). In kind it is functional. In outline:
as §1

The subject of assay [16] is COLO 205. The assay can be described thus: Induction of cell cycle arrest in human COLO205 cells assessed as cell population at G0/G1 phase at 20 uM after 48 hrs by PI/RNase staining based flow cytometry (reference value: 63.8%). In kind it is functional. In outline: as §1
The subject of assay [17] is UACC-257. The assay can be described thus: Antiproliferative activity against human UACC257 cells assessed as reduction in cell viability after 48 hrs by SRB assay. The conditions noted are these: UACC-257, 48 h, read-out: LC50 (the source's name). In kind it is functional. The gist of the method:
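NCI-60 five-dose testing at 100, 10, 1, 0.1 and 0.01 μM (log dilutions). After 48 h incubation, viability was read by sulforhodamine B staining. A time-zero cell control gave total growth per cell line. GI50, TGI and LC50 were calculated from % growth versus concentration curves.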

In assay [18] the test system is CCRF-CEM. Description: Antiproliferative activity against human CCRF-CEM cells assessed as growth inhibition after 48 hrs by sulforhodamine B assay. In kind it is functional. The conditions noted are these: pooled result: one value given for 58 cell lines, strains, targets or settings.
A short description of assay [19]: Selectivity ratio of GI50 for human NCI-H226 cells to GI50 for human NCI-H460 cells. In kind it is functional.
Assay [20] can be described thus: Selectivity ratio of GI50 for human OVCAR5 cells to GI50 for human OVCAR4 cells. The class given is functional.
The test system of assay [21] is COLO 205. Description: Induction of cell cycle arrest in human COLO205 cells assessed as cell population at S phase at 10 uM after 48 hrs by PI/RNase staining based flow cytometry (reference value: 16.3%). In kind it is functional. The gist of the method: as §1
Assay [22] can be described thus: Selectivity ratio of GI50 for human NCI-H226 cells to GI50 for human NCI-H23 cells. In kind it is functional.

As to `COC(=O)[C@]12CC[C@@H](C)[C@H](C)[C@H]1C1=CC[C@@H]3[C@@]4(C)CC(=O)[C@H](OC(=O)c5ccco5)[C@@]5(C)COC(=C45)C[C@@]3(C)[C@]1(C)CC2`, the Activity in assay [1] is 3.3%; in assay [2], 6.6%; in [3] it was 6.2%; in [10], “Dose-dependent effect”; in assay [15], 88.4%; in assay [16], 89.1%. The Activity in [21] is given as 3.8%. In addition, the RatioGI50 is recorded as >100 in assay [4]; >50 in assay [7]; >100 in [8]; >100 in assay [12]; >100 in [19]; >50 in assay [20]. In [22], the RatioGI50 was >50. For the same compound, the TGI in [5] was determined as 3000 nM; in [9], 2600 nM; in [11], 3000 nM. In addition, in [6], the growth at 10 µM was found to be 27.2%. Besides, the GI50 in [13] worked out at 500 nM; in [14], 1700 nM; in assay [18], 2300 nM. The CC50 in assay [17] was found to be 50.1 µM.
